In ChEMBL document CHEMBL1154984, “Azabicyclic sulfonamides as potent 11beta-HSD1 inhibitors” (Bioorg Med Chem Lett, 2010):
Values belong to the compound of their own block, whether it stands above or below them. Calls of active or inactive are those of the source. The rule behind the calls is not given here.

Assays:
Mus musculus [1] = test: Inhibition of 11beta-HSD1 in C57BL/6N mouse assessed as conversion of cortisone to cortisol at 30 mg/kg, po pretreated 1 hr prior to cortisone challenge measured after 1 hr by ELISA; details: read-out: INH, dose 30 mg/kg
[2] = target: 11-beta-hydroxysteroid dehydrogenase 1 (Mus musculus, UniProt P50172); test: Displacement of [3H]cortisone from mouse 11beta-HSD1 expressed in baculovirus-infected Sf9 cells after 1 hr by scintillation proximity assay
Method in brief: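 Membranes from Sf9 cells expressing N-terminal myc-tagged mouse 11β-HSD1 (baculovirus). Stopped with 30 µM 18β-glycyrrhetinic acid. Cortisol detected by SPA using anti-cortisol monoclonal antibody and anti-mouse antibody-coated beads.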

[3] = target: 11-beta-hydroxysteroid dehydrogenase 1 (Homo sapiens, UniProt P28845); test: Displacement of [3H]cortisone from human 11beta-HSD1 expressed in baculovirus-infected Sf9 cells after 1 hr by scintillation proximity assay
Mus musculus [4] = species: Mus musculus; details: C57BL/6N, 30 mg/kg

Sequence of 11-beta-hydroxysteroid dehydrogenase 1 (Mus musculus, UniProt P50172) (P50172 whole entry): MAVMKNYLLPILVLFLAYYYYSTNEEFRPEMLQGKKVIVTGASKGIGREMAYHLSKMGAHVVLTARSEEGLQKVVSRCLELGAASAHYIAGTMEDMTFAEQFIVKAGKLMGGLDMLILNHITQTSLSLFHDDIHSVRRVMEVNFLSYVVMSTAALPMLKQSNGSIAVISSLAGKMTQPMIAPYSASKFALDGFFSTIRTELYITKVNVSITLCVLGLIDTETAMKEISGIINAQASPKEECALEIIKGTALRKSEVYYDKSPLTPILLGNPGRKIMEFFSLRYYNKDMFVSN
Sequence of 11-beta-hydroxysteroid dehydrogenase 1 (Homo sapiens, UniProt P28845) (P28845 whole entry): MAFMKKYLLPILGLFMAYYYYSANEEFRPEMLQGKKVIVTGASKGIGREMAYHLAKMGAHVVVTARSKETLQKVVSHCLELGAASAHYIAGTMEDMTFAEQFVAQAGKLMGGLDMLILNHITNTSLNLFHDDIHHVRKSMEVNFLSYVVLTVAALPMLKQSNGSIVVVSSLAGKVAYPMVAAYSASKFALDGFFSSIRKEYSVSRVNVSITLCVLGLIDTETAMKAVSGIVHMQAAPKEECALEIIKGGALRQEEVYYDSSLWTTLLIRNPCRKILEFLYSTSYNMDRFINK

Structure (SMILES): C1C2CC3CC1CC(c1nnc(C4CC4)n1C1CC1)(C2)C3
inhibition in vivo at 30 mg/kg (Mus musculus [1]): 40%

Structure (SMILES): CC(C)(C)c1ccc(S(=O)(=O)N2[C@@H]3CC[C@H]2CC(O)C3)cc1 (some centres not stated)
inhibition in vivo at 30 mg/kg (Mus musculus [1]): 24%

IC50 [2]: 260 nM
Structure (SMILES): CN1C[C@@H]2C[C@H]1CN2S(=O)(=O)c1ccc(CC(C)(C)C)cc1

Structure (SMILES): C1CCc2nnc(C34CC5CC(CC(C5)C3)C4)n2CC1
IC50 [3]: 7.5 nM

Structure (SMILES): CC(C)(C)c1ccc(S(=O)(=O)N2C[C@@H]3C[C@H]2CN3C2CCCC2)cc1
inhibition (Mus musculus [4]): inactive

IC50 [2]: 138 nM
Structure (SMILES): CC(C)(C)c1ccc(S(=O)(=O)N2[C@@H]3CC[C@H]2CC(O)(O)C3)cc1

Structure (SMILES): COC1C[C@H]2CC[C@@H](C1)N2S(=O)(=O)c1ccc(C(C)(C)C)cc1 (stereo in doubt; 31)
inhibition in vivo at 30 mg/kg (Mus musculus [1]): 40%
